Tests used:
[1] = tested on: Human immunodeficiency virus type 1 reverse transcriptase (Human immunodeficiency virus 1), Q72547 [M184V]; test: Ratio of Kpol/Kd for DNA-dependent DNA polymerase activity of HIV 1 reverse transcriptase M184V mutant assessed as incorporation of 4-EdTMP by burst assay using DNA/DNA Primer/Template combination
Outline: (§1)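 Single-turnover rapid-quench at 25°C in Tris-HCl pH 7.8/NaCl/MgSO4 buffer, with enzyme in excess: 250 nM wild-type or M184V RT and 50 nM 5′-32P-labeled DNA/DNA or DNA/RNA primer/template. The incoming nucleotide concentration was varied. Products were resolved by urea-PAGE and phosphorimaged. First-phase rates were fitted to kobs = kpol[S]/(Kd+[S]), and efficiency was taken as kpol/Kd.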

[2] = tested on: Human immunodeficiency virus type 1 reverse transcriptase (Human immunodeficiency virus 1), Q72547 [M184V]; test: Activity of RNA-dependent DNA polymerase activity of HIV 1 reverse transcriptase M184V mutant assessed as incorporation of 4-EdTMP by burst assay using RNA/DNA Primer/Template combination
Outline: (§2)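 Purified HIV-1 RT (wild type or M184V built by site-directed mutagenesis) was preincubated with a 5′-32P-labeled primer annealed to a DNA or RNA template. It was rapidly mixed in a quench-flow at 25°C in 50 mM Tris-HCl pH 7.8 with 50 mM NaCl and MgSO4. Final: 300 nM P/T, 100 nM enzyme, 1 mM nucleotide. Reactions were EDTA-quenched at set times, run on urea-PAGE and phosphorimaged, then fitted to the burst equation.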

[3] = biological target: T1, Human immunodeficiency virus type 1 reverse transcriptase (Human immunodeficiency virus 1, UniProt Q72547, M184V); test: Inhibition of RNA-dependent DNA polymerase activity of HIV 1 reverse transcriptase M184V mutant assessed as incorporation of 4-EdTMP by single-turnover assay using RNA/DNA Primer/Template combination
[4] = tested on: Human immunodeficiency virus type 1 reverse transcriptase (Human immunodeficiency virus 1), Q72547 [M184V]; test: (§3) Selectivity index, ratio of Kpol/Kd for RNA-dependent DNA polymerase activity of HIV 1 reverse transcriptase M184V mutant assessed as incorporation of dTMP to Kpol/Kd for RNA-dependent DNA polymerase activity of HIV 1 reverse transcriptase reverse transcriptase M184V mutant assessed as incorporation of Ed4TMP
Outline: (§4)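 Selectivity factor: the single-turnover incorporation efficiency (kpol/Kd) for dTTP divided by that for the analogue triphosphate. Both used the same RT (wild type or M184V) and the same primer/template, DNA/DNA or DNA/RNA. Kd and kpol came from hyperbolic fits of first-phase rates against nucleotide concentration, with 250 nM RT over 50 nM labeled P/T at 25°C.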

[5] = tested on: Human immunodeficiency virus type 1 reverse transcriptase (Human immunodeficiency virus 1), Q72547 [M184V]; test: Activity of DNA-dependent DNA polymerase activity of HIV 1 reverse transcriptase M184V mutant assessed as incorporation of 4-EdTMP by burst assay using DNA/DNA Primer/Template combination; outline: as §2
[6] = tested on: Human immunodeficiency virus type 1 reverse transcriptase (Human immunodeficiency virus 1), Q72547 [M184V]; test: Ratio of Kpol/Kd for RNA-dependent DNA polymerase activity of HIV 1 reverse transcriptase M184V mutant assessed as incorporation of 4-EdTMP by burst assay using RNA/DNA Primer/Template combination; outline: as §1
[7] = tested on: Human immunodeficiency virus type 1 reverse transcriptase (Human immunodeficiency virus 1), Q72547 [M184V]; test: as §3, with “DNA-dependent” for “RNA-dependent”; outline: as §4
[8] = biological target: T2, Human immunodeficiency virus type 1 reverse transcriptase (Human immunodeficiency virus 1, UniProt Q72547); test: Inhibition of RNA-dependent DNA polymerase activity of HIV 1 reverse transcriptase assessed as incorporation of 4-EdTMP by burst assay using RNA/DNA Primer/Template combination
Outline: (§5)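 Rapid chemical quench-flow at 25°C in 50 mM Tris-HCl pH 7.8, 50 mM NaCl. Wt or M184V HIV-1 RT (100 nM final) was preincubated with 5′-32P-labelled primer/template (300 nM final; DNA/DNA or DNA/RNA). It was mixed with buffer containing 20 mM MgSO4 (pre-mixing) and 2 mM nucleotide triphosphate (pre-mixing). Reactions were quenched at set times with 0.5 M EDTA and products resolved by urea-PAGE with phosphorimaging. Data were fitted to the burst equation.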

[9] = biological target: Human immunodeficiency virus type 1 reverse transcriptase (Human immunodeficiency virus 1) (UniProt Q72547); test: Ratio of Kpol/Kd for DNA-dependent DNA polymerase activity of HIV 1 reverse transcriptase assessed as incorporation of 4-EdTMP by burst assay using DNA/DNA Primer/Template combination; outline: as §1
[10] = biological target: Human immunodeficiency virus type 1 reverse transcriptase (Human immunodeficiency virus 1) (UniProt Q72547); test: Ratio of Kpol/Kd for RNA-dependent DNA polymerase activity of HIV 1 reverse transcriptase assessed as incorporation of 4-EdTMP by burst assay using RNA/DNA Primer/Template combination; outline: as §1
[11] = biological target: Human immunodeficiency virus type 1 reverse transcriptase (Human immunodeficiency virus 1) (UniProt Q72547); test: Activity of DNA-dependent DNA polymerase activity of HIV 1 reverse transcriptase assessed as incorporation of 4-EdTMP by burst assay using DNA/DNA Primer/Template combination; outline: as §2
[12] = biological target: Human immunodeficiency virus type 1 reverse transcriptase (Human immunodeficiency virus 1) (UniProt Q72547); test: Activity of RNA-dependent DNA polymerase activity of HIV 1 reverse transcriptase assessed as incorporation of 4-EdTMP by burst assay using RNA/DNA Primer/Template combination; outline: as §2
[13] = biological target: T1, Human immunodeficiency virus type 1 reverse transcriptase; test: Inhibition of DNA-dependent DNA polymerase activity of HIV 1 reverse transcriptase M184V mutant assessed as incorporation of 4-EdTMP by burst assay using DNA/DNA Primer/Template combination
[14] = biological target: Human immunodeficiency virus type 1 reverse transcriptase (Human immunodeficiency virus 1) (UniProt Q72547); test: Selectivity index, ratio of Kpol/Kd for DNA-dependent DNA polymerase activity of HIV 1 reverse transcriptase assessed as incorporation of dTMP to Kpol/Kd for DNA-dependent DNA polymerase activity of HIV 1 reverse transcriptase reverse transcriptase assessed as incorporation of Ed4TMP; outline: as §4
[15] = biological target: Human immunodeficiency virus type 1 reverse transcriptase (Human immunodeficiency virus 1) (UniProt Q72547); test: Selectivity index, ratio of Kpol/Kd for RNA-dependent DNA polymerase activity of HIV 1 reverse transcriptase assessed as incorporation of dTMP to Kpol/Kd for RNA-dependent DNA polymerase activity of HIV 1 reverse transcriptase reverse transcriptase assessed as incorporation of Ed4TMP; outline: as §4
[16] = biological target: T2, Human immunodeficiency virus type 1 reverse transcriptase; test: Inhibition of DNA-dependent DNA polymerase activity of HIV 1 reverse transcriptase assessed as incorporation of 4-EdTMP by burst assay using DNA/DNA Primer/Template combination; outline: as §5
[17] = biological target: T1, Human immunodeficiency virus type 1 reverse transcriptase; test: Inhibition of DNA-dependent DNA polymerase activity of HIV 1 reverse transcriptase M184V mutant assessed as incorporation of d4TMP by burst assay using DNA/DNA Primer/Template combination
[18] = biological target: T1, Human immunodeficiency virus type 1 reverse transcriptase; test: Inhibition of RNA-dependent DNA polymerase activity of HIV 1 reverse transcriptase M184V mutant assessed as incorporation of d4TMP by burst assay using RNA/DNA Primer/Template combination
[19] = biological target: T2, Human immunodeficiency virus type 1 reverse transcriptase; test: Inhibition of RNA-dependent DNA polymerase activity of HIV 1 reverse transcriptase assessed as incorporation of d4TMP by burst assay using RNA/DNA Primer/Template combination
[20] = biological target: T2, Human immunodeficiency virus type 1 reverse transcriptase; test: Inhibition of DNA-dependent DNA polymerase activity of HIV 1 reverse transcriptase assessed as incorporation of d4TMP by burst assay using DNA/DNA Primer/Template combination
[21] = biological target: Human immunodeficiency virus type 1 reverse transcriptase (Human immunodeficiency virus 1) (UniProt Q72547); test: Activity of DNA-dependent DNA polymerase activity of HIV 1 reverse transcriptase assessed as incorporation of dTMP by burst assay using DNA/DNA Primer/Template combination; outline: as §2
[22] = biological target: Human immunodeficiency virus type 1 reverse transcriptase (Human immunodeficiency virus 1) (UniProt Q72547); test: Activity of RNA-dependent DNA polymerase activity of HIV 1 reverse transcriptase assessed as incorporation of dTMP by burst assay using RNA/DNA Primer/Template combination; outline: as §2
[23] = tested on: Human immunodeficiency virus type 1 reverse transcriptase (Human immunodeficiency virus 1), Q72547 [M184V]; test: Ratio of Kpol/Kd for DNA-dependent DNA polymerase activity of HIV 1 reverse transcriptase M184V mutant assessed as incorporation of dTMP by burst assay using DNA/DNA Primer/Template combination
Outline: (§6)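 Single-turnover rapid-quench assay at 25°C, Tris-HCl pH 7.8 and NaCl. Enzyme (250 nM wild-type or M184V RT) was in excess over 5′-32P-labelled DNA/DNA or DNA/RNA P/T (50 nM), with the nucleotide triphosphate concentration varied. First-phase observed rates were fitted to kobs = kpol[S]/(Kd + [S]) to obtain Kd and kpol. Incorporation efficiency was taken as kpol/Kd.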

[24] = biological target: Human immunodeficiency virus type 1 reverse transcriptase (Human immunodeficiency virus 1) (UniProt Q72547); test: Ratio of Kpol/Kd for RNA-dependent DNA polymerase activity of HIV 1 reverse transcriptase assessed as incorporation of dTMP by burst assay using RNA/DNA Primer/Template combination; outline: as §6
[25] = tested on: Human immunodeficiency virus type 1 reverse transcriptase (Human immunodeficiency virus 1), Q72547 [M184V]; test: Activity of RNA-dependent DNA polymerase activity of HIV 1 reverse transcriptase M184V mutant assessed as incorporation of dTMP by burst assay using RNA/DNA Primer/Template combination
Outline: (§7)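 Pre-steady-state burst assay by rapid chemical quench at 25°C. Wild-type or M184V HIV-1 RT was preincubated with 5′-32P-labelled primer annealed to a DNA or RNA template. Final conditions were 100 nM enzyme, 300 nM P/T, and 1 mM nucleotide in 50 mM Tris-HCl pH 7.8 with 50 mM NaCl and MgSO4. Reactions were quenched with EDTA and products resolved by urea-PAGE with phosphorimaging. Data were fitted to the burst equation to give amplitude, kob and kss.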

[26] = biological target: T1, Human immunodeficiency virus type 1 reverse transcriptase; test: Inhibition of DNA-dependent DNA polymerase activity of HIV 1 reverse transcriptase M184V mutant assessed as incorporation of dTMP by burst assay using DNA/DNA Primer/Template combination; outline: as §7
[27] = biological target: T2, Human immunodeficiency virus type 1 reverse transcriptase; test: Inhibition of DNA-dependent DNA polymerase activity of HIV 1 reverse transcriptase assessed as incorporation of dTMP by burst assay using DNA/DNA Primer/Template combination; outline: as §7
[28] = biological target: T2, Human immunodeficiency virus type 1 reverse transcriptase; test: Inhibition of RNA-dependent DNA polymerase activity of HIV 1 reverse transcriptase assessed as incorporation of dTMP by burst assay using RNA/DNA Primer/Template combination; outline: as §7
[29] = tested on: Human immunodeficiency virus type 1 reverse transcriptase (Human immunodeficiency virus 1), Q72547 [M184V]; test: Activity of DNA-dependent DNA polymerase activity of HIV 1 reverse transcriptase M184V mutant assessed as incorporation of dTMP by burst assay using DNA/DNA Primer/Template combination; outline: as §2
[30] = biological target: Human immunodeficiency virus type 1 reverse transcriptase (Human immunodeficiency virus 1) (UniProt Q72547); test: Ratio of Kpol/Kd for DNA-dependent DNA polymerase activity of HIV 1 reverse transcriptase assessed as incorporation of dTMP by burst assay using DNA/DNA Primer/Template combination; outline: as §6
[31] = tested on: Human immunodeficiency virus type 1 reverse transcriptase (Human immunodeficiency virus 1), Q72547 [M184V]; test: Ratio of Kpol/Kd for RNA-dependent DNA polymerase activity of HIV 1 reverse transcriptase M184V mutant assessed as incorporation of dTMP by burst assay using RNA/DNA Primer/Template combination; outline: as §6
[32] = biological target: T1, Human immunodeficiency virus type 1 reverse transcriptase; test: Inhibition of RNA-dependent DNA polymerase activity of HIV 1 reverse transcriptase M184V mutant assessed as incorporation of dTMP by burst assay using RNA/DNA Primer/Template combination; outline: as §7

Question: What does the source list for `C#C[C@@]1(COP(=O)(O)OP(=O)(O)OP(=O)(O)O)C=C[C@H](n2cc(C)c(=O)[nH]c2=O)O1`?
Answer: Ratio [1]: 0.11 µM⁻¹ s⁻¹; Activity [2]: 9.7 s⁻¹; Kd [3]: 43.4 µM; Ratio [4]: 1.3; Activity [5]: 18.9 s⁻¹; Ratio [6]: 0.22 µM⁻¹ s⁻¹; Ratio [7]: 2.8; Kd [8]: 11.4 µM; Ratio [9]: 0.77 µM⁻¹ s⁻¹; Ratio [10]: 1 µM⁻¹ s⁻¹; Activity [11]: 12.1 s⁻¹; Activity [12]: 11.7 s⁻¹; Kd [13]: 168 µM; Ratio [14]: 1.9; Ratio [15]: 0.97; Kd [16]: 15.8 µM

Question: Which results are given for `Cc1cn([C@H]2C=C[C@@H](COP(=O)(O)OP(=O)(O)OP(=O)(O)O)O2)c(=O)[nH]c1=O` [STAVUDINE TRIPHOSPHATE]?
Answer: Kd [17]: 605 µM; Kd [18]: 232 µM; Kd [19]: 40.8 µM; Kd [20]: 48 µM

Question: How did the Activity [21] turn out when `Cc1cn([C@H]2C[C@H](O)[C@@H](COP(=O)(O)OP(=O)(O)OP(=O)(O)O)O2)c(=O)[nH]c1=O` [DEOXYTHYMIDINE_TRIPHOSPHATE] was run?
Answer: 22.6 s⁻¹

Question: What about the Activity [22] of the same compound?
Answer: 65 s⁻¹

Question: And the Ratio [23]?
Answer: 0.31 µM⁻¹ s⁻¹

Question: And the Ratio [24]?
Answer: 0.97 µM⁻¹ s⁻¹

Question: And the Activity [25]?
Answer: 41.7 s⁻¹

Question: And the Kd [26]?
Answer: 73.2 µM

Question: What about the Kd [27] of the same compound?
Answer: 15.4 µM

Question: And the Kd [28]?
Answer: 67.1 µM

Question: And the Activity [29]?
Answer: 22.4 s⁻¹

Question: And the Ratio [30]?
Answer: 1.47 µM⁻¹ s⁻¹

Question: And the Ratio [31]?
Answer: 0.29 µM⁻¹ s⁻¹

Question: And the Kd [32]?
Answer: 144 µM

— ChEMBL document CHEMBL1275425, “Mechanism of inhibition of human immunodeficiency virus type 1 reverse transcriptase by a stavudine analogue, 4'-ethynyl stavudine triphosphate” (Antimicrob Agents Chemother, 2008)
